Results: ChEMBL document CHEMBL1157110, “Hopane-type triterpenes and binaphthopyrones from the scale insect pathogenic fungus Aschersonia paraphysata BCC 11964” (J Nat Prod, 2010)
Where a name gives a salt, the structure may show the parent alone. Active and inactive are the calls of the source. The calls are words filed in the database; no cut-off is given here.

Legend:
Plasmodium falciparum = test: Antimalarial activity against Plasmodium falciparum K1 after 24 hrs by [G-3H]hypoxanthine uptake assay; type: functional, organism-based; conditions: K1, 24 h
Outline: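 Multidrug-resistant K1 strain, microculture radioisotope technique. Samples dissolved in DMSO as a 10 mg/mL stock, then diluted with water before testing. IC50 reported.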

NCI-H187 = test: Cytotoxicity against human NCI-H187 cells after 45 hrs by resazurin microplate assay; type: functional, cell-based; conditions: NCI-H187, 45 h
MCF7 = test: Cytotoxicity against human MCF7 cells after 45 hrs by resazurin microplate assay; type: functional, cell-based; conditions: MCF7, 45 h
KB = test: Cytotoxicity against human KB cells after 45 hrs by resazurin microplate assay; type: functional, cell-based
Vero = test: Cytotoxicity against african green monkey Vero cells by green fluorescent protein microplate assay; type: cell-based; conditions: Chlorocebus sabaeus
[1] = tested on: Mycobacterium tuberculosis; test: Antituberculosis activity against Mycobacterium tuberculosis; type: functional, organism-based

| Structure (SMILES) | IC50 (Plasmodium falciparum) [µM] | IC50 (NCI-H187) [µM] | IC50 (MCF7) [µM] | IC50 (KB) [µM] | IC50 (Vero) [µM] | Activity [1] |
| --- | --- | --- | --- | --- | --- | --- |
| CC(C)C1=C2CC[C@]3(C)[C@H]([C@H](O)C[C@@H]4[C@@]5(C)CCCC(C)(C)[C@@H]5CC[C@]43C)[C@@]2(C)CC1 | > 23 | > 118 | > 118 | > 118 | > 118 | inactive |
| CC(C)C1=C2CC[C@]3(C)[C@H]([C@H](O)C[C@@H]4[C@@]5(C)CCCC(C)(C)[C@@H]5[C@@H](O)C[C@]43C)[C@@]2(C)CC1 | 15 | > 113 | > 113 | > 113 | > 113 | inactive |
| C[C@H]1[C@@H](O)O[C@@H]2O[C@@]3(C)CC[C@H]4[C@H](C)CC[C@@H]1[C@@]24OO3 [ARTENIMOL] | 0.0046 |  |  |  |  |  |
| CC1Cc2cc3c(-c4c(O)cc(O)c5c(O)c6c(cc45)CC(C)OC6=O)c(O)cc(O)c3c(O)c2C(=O)O1 (centres undefined) [ASCHERNAPHTHOPYRONE A] | 7.3 | 4.5 | 87 | 17 | > 96 | inactive |
| CC1Cc2cc3cc(O)c(-c4c(O)cc5cc6c(c(O)c5c4O)C(=O)OC(C)C6)c(O)c3c(O)c2C(=O)O1 (centres undefined) [ASCHERNAPHTHOPYRONE B] | > 19 | 95 | 79 | > 96 | 52 | inactive |
| COc1cccc2c1C(=O)c1c(O)c3c(c(O)c1C2=O)C[C@@](O)(C(=O)CO)C[C@@H]3O[C@H]1C[C@H](N)[C@H](O)[C@H](C)O1 [DOXORUBICIN HYDROCHLORIDE] |  | 0.086 |  |  |  |  |
| Cc1c2ccncc2c(C)c2c1[nH]c1ccccc12 [ELLIPTECINE] |  | 1.5 |  |  | 3.8 |  |
| CC(C)C1=C2CC[C@]3(C)[C@H](CC[C@@H]4[C@@]5(C)CCCC(C)(C)[C@@H]5[C@@H](O)C[C@]43C)[C@@]2(C)CC1 [ZEORININ] | > 23 | > 118 | > 118 | > 118 | > 118 | inactive |
